Experimental data as given in ChEMBL document CHEMBL4715748, “Synthesis and biological investigation of new equatorial (β) stereoisomers of 3-aminotropane arylamides with atypical antipsychotic profile” (Bioorg Med Chem, 2016).
pKi: −log10 of the molar value.

How the values were obtained:
Mus musculus [1] = assay: Inhibition of 8-OH-DPAT-induced hypothermia in Swiss albino mouse assessed as change in rectal body temperature at 0.3 mg/kg, sc pretreated with compound for 45 mins followed by 8-OH-DPAT challenge and measured after 15 min by thermometer (reference value: -1.8 degreeC); type: functional, organism-based; details: time 60.0 min
Mus musculus [2] = assay: Inhibition of 8-OH-DPAT-induced hypothermia in Swiss albino mouse assessed as change in rectal body temperature at 0.3 mg/kg, sc pretreated with compound for 45 mins followed by 8-OH-DPAT challenge and measured after 30 min by thermometer (reference value: -1.7 degreeC); type: functional, organism-based; details: time 75.0 min
Mus musculus [3] = assay: Inhibition of 8-OH-DPAT-induced hypothermia in Swiss albino mouse assessed as change in rectal body temperature at 0.3 mg/kg, sc pretreated with compound for 45 mins followed by 8-OH-DPAT challenge and measured after 45 min by thermometer (reference value: -1.3 degreeC); type: functional, organism-based; details: time 90.0 min
Mus musculus [4] = assay: Inhibition of 8-OH-DPAT-induced hypothermia in Swiss albino mouse assessed as change in rectal body temperature at 0.3 mg/kg, sc pretreated with compound for 45 mins followed by 8-OH-DPAT challenge and measured after 60 min by thermometer (reference value: -1.3 degreeC); type: functional, organism-based; details: time 105.0 min
[5] = Effect on 8-OH-DPAT-induced lower lip retraction in Wistar rat at 0.1 mg/kg, sc pretreated with compound for 45 mins followed by 8-OH-DPAT challenge and measured after 15 mins (reference value: 2.7 to 2.8); type: functional; details: time 60 min, 1 h
[6] = Effect on 8-OH-DPAT-induced lower lip retraction in Wistar rat at 0.2 mg/kg, sc pretreated with compound for 15 mins followed by 8-OH-DPAT challenge and measured after 15 mins (reference value: 2.7 to 2.8); details: time 30 min, 0.5 h
D(2) dopamine receptor = D(2) dopamine receptor (Rattus norvegicus, UniProt P61169); assay: Displacement of [3H] Spiperone from rat striatum dopamine D2 receptor measured after 30 mins by liquid scintillation counter method
Method in brief: (§1)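 Competition binding in rat brain tissue membranes against D2, 5-HT1A and 5-HT2A sites; Ki reported as mean ± S.E.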

[7] = biological target: T1, 5-hydroxytryptamine receptor 1A (Rattus norvegicus, UniProt P19327); assay: Displacement of [3H]-8-OH-DPAT from rat cerebral cortex 5HT1A receptor measured after 15 mins by liquid scintillation counter method
T1 sequence (P19327 whole entry): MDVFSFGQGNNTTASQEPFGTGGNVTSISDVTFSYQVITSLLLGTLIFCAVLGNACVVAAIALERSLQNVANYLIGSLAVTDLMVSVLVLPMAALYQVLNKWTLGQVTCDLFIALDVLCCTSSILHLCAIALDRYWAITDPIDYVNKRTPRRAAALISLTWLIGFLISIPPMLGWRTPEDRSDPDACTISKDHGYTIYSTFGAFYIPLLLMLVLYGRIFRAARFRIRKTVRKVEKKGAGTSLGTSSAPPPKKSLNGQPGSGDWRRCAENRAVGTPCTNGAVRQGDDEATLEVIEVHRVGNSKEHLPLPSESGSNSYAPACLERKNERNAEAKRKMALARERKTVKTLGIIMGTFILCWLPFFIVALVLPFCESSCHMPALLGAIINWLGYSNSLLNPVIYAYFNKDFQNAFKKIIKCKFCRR

[8] = biological target: 5-hydroxytryptamine receptor 2A (Rattus norvegicus, UniProt P14842); assay: Displacement of [3H]-ketanserin from rat cerebral cortex 5HT2A receptor measured after 20 mins by liquid scintillation counter method; method in brief: as §1
[9] = biological target: Dopamine D2 receptor and Serotonin 2a receptor (D2 and 5HT2a) (Rattus norvegicus) (UniProt P61169+P14842); assay: Ratio of pKi for displacement of [3H]-ketanserin from rat cerebral cortex 5HT2A receptor measured after 20 mins by liquid scintillation counter method to pKi for displacement of [3H] Spiperone from rat striatum dopamine D2 receptor measured after 30 mins by liquid scintillation counter method
Method in brief: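 Ratio of pKi values, 5-HT2A over D2, computed from competition radioligand binding in rat brain tissue.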

[10] = Effect on body temperature in Swiss Albino mouse assessed as rectal body temperature at 10 mg/kg, ip measured after 30 mins by thermometer (reference value: 0.16 to 0.33 degreeC); type: organism-based; details: in vivo, 0.5 h
[11] = Effect on body temperature in Swiss Albino mouse assessed as rectal body temperature at 20 mg/kg, ip measured after 30 mins by thermometer (reference value: 0.16 to 0.33 degreeC); type: ADME, organism-based; details: in vivo, 0.5 h
[12] = Effect on body temperature in Swiss Albino mouse assessed as rectal body temperature at 10 mg/kg, ip measured after 60 mins by thermometer (reference value: 0.33 to 0.61 degreeC); type: ADME, organism-based; details: in vivo, 1 h
[13] = Effect on body temperature in Swiss Albino mouse assessed as rectal body temperature at 20 mg/kg, ip measured after 60 mins by thermometer (reference value: 0.33 to 0.61 degreeC); type: ADME, organism-based; details: in vivo, 1 h
[14] = Effect on body temperature in Swiss Albino mouse assessed as rectal body temperature at 10 mg/kg, ip measured after 90 mins by thermometer (reference value: 0.18 to 0.63 degreeC); type: ADME, organism-based; details: in vivo, 1.5 h
[15] = Effect on body temperature in Swiss Albino mouse assessed as rectal body temperature at 20 mg/kg, ip measured after 90 mins by thermometer (reference value: 0.18 to 0.63 degreeC); type: ADME, organism-based; details: in vivo, 1.5 h
[16] = Effect on body temperature in Swiss Albino mouse assessed as rectal body temperature at 10 mg/kg, ip measured after 120 mins by thermometer (reference value: 0.15 to 1.11 degreeC); type: organism-based; details: in vivo, 2 h
[17] = Effect on body temperature in Swiss Albino mouse assessed as rectal body temperature at 20 mg/kg, ip measured after 120 mins by thermometer (reference value: 0.15 to 1.11 degreeC); type: ADME, organism-based; details: in vivo, 2 h
Mus musculus [18] = assay: Effect on 8-OH-DPAT-induced hypothermia in Swiss albino mouse assessed as change in rectal body temperature at 10 mg/kg, ip pretreated with compound for 45 mins followed by 8-OH-DPAT challenge and measured after 15 min by thermometer (reference value: -1.82 to -1.66 degreeC); type: functional, organism-based; details: time 60.0 min
Mus musculus [19] = assay: Effect on 8-OH-DPAT-induced hypothermia in Swiss albino mouse assessed as change in rectal body temperature at 20 mg/kg, ip pretreated with compound for 45 mins followed by 8-OH-DPAT challenge and measured after 15 min by thermometer (reference value: -1.82 to -1.66 degreeC); type: functional, organism-based; details: time 60.0 min
Mus musculus [20] = assay: Effect on 8-OH-DPAT-induced hypothermia in Swiss albino mouse assessed as change in rectal body temperature at 10 mg/kg, ip pretreated with compound for 45 mins followed by 8-OH-DPAT challenge and measured after 30 min by thermometer (reference value: -1.36 to -1.12 degreeC); type: functional, organism-based; details: time 75.0 min
Mus musculus [21] = assay: Effect on 8-OH-DPAT-induced hypothermia in Swiss albino mouse assessed as change in rectal body temperature at 20 mg/kg, ip pretreated with compound for 45 mins followed by 8-OH-DPAT challenge and measured after 30 min by thermometer (reference value: -1.36 to -1.12 degreeC); type: functional, organism-based; details: time 75.0 min
Mus musculus [22] = assay: Effect on 8-OH-DPAT-induced hypothermia in Swiss albino mouse assessed as change in rectal body temperature at 10 mg/kg, ip pretreated with compound for 45 mins followed by 8-OH-DPAT challenge and measured after 45 min by thermometer (reference value: -1.04 to -0.78 degreeC); type: functional, organism-based; details: time 90.0 min
Mus musculus [23] = assay: Effect on 8-OH-DPAT-induced hypothermia in Swiss albino mouse assessed as change in rectal body temperature at 20 mg/kg, ip pretreated with compound for 45 mins followed by 8-OH-DPAT challenge and measured after 45 min by thermometer (reference value: -1.04 to -0.78 degreeC); type: functional, organism-based; details: time 90.0 min
Mus musculus [24] = assay: Effect on 8-OH-DPAT-induced hypothermia in Swiss albino mouse assessed as change in rectal body temperature at 10 mg/kg, ip pretreated with compound for 45 mins followed by 8-OH-DPAT challenge and measured after 60 min by thermometer (reference value: -0.66 to -0.5 degreeC); type: functional, organism-based; details: time 105.0 min
Mus musculus [25] = assay: Effect on 8-OH-DPAT-induced hypothermia in Swiss albino mouse assessed as change in rectal body temperature at 20 mg/kg, ip pretreated with compound for 45 mins followed by 8-OH-DPAT challenge and measured after 60 min by thermometer (reference value: -0.66 to -0.5 degreeC); type: functional, organism-based; details: time 105.0 min
[26] = Effect on 8-OH-DPAT-induced lower lip retraction in Wistar rat at 10 mg/kg, ip pretreated with compound for 45 mins followed by 8-OH-DPAT challenge and measured after 15 mins (reference value: 2.7 to 2.8); type: functional; details: time 60 min, 1 h
[27] = Effect on 8-OH-DPAT-induced lower lip retraction in Wistar rat at 20 mg/kg, ip pretreated with compound for 45 mins followed by 8-OH-DPAT challenge and measured after 15 mins (reference value: 2.7 to 2.8); type: functional; details: time 60 min, 1 h
Mus musculus [28] = assay: Antipsychotic activity Swiss Albino mouse assessed as inhibition of DOI-induced head twitching by measuring number of episodes at 2.5 mg/kg, ip administered 30 mins prior to DOI stimulation (reference value: 19.63 to 19.88); type: functional; details: 0.5 h
Method in brief: (§2)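 Male Albino Swiss mice (24–28 g) were habituated to sawdust-lined cages 20 min before the first treatment. Compounds were suspended in 1% aqueous Tween 80 and given i.p. 30 min before (±)-DOI, 2.5 mg/kg i.p. in aqueous solution. Head twitches were counted blind over 20 min, n=8 per group, mean ± SEM, one-way ANOVA with Dunnett's test.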

Mus musculus [29] = assay: Antipsychotic activity Swiss Albino mouse assessed as inhibition of DOI-induced head twitching by measuring number of episodes at 5 mg/kg, ip administered 30 mins prior to DOI stimulation (reference value: 19.63 to 19.88); type: functional; details: 0.5 h; method in brief: as §2
Mus musculus [30] = assay: Antipsychotic activity Swiss Albino mouse assessed as inhibition of DOI-induced head twitching by measuring number of episodes at 10 mg/kg, ip administered 30 mins prior to DOI stimulation (reference value: 19.63 to 19.88); type: functional; details: 0.5 h; method in brief: as §2
[31] = Half life in pooled human liver microsomes assessed as parent compound remaining at 2.5 uM measured up to 45 mins in presence of NADPH by LC-MS analysis; type: ADME, Microsome
Method in brief: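 Compound at 2.5 μM (added from 100 μM stock in 50/50 acetonitrile/water) with 1 mg/mL pooled human liver microsomes and 250 μM NADPH in 0.1 M potassium phosphate pH 7.4 at 37 °C after 5-min preincubation. Sampled at 5, 10, 15, 30, 45 min into ice-cold acetonitrile with atropine internal standard; parent quantified by LC-MS (ESI+, [M+H]+); no-NADPH controls; half-time derived.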

5-hydroxytryptamine receptor 2A, sequence (P14842 whole entry): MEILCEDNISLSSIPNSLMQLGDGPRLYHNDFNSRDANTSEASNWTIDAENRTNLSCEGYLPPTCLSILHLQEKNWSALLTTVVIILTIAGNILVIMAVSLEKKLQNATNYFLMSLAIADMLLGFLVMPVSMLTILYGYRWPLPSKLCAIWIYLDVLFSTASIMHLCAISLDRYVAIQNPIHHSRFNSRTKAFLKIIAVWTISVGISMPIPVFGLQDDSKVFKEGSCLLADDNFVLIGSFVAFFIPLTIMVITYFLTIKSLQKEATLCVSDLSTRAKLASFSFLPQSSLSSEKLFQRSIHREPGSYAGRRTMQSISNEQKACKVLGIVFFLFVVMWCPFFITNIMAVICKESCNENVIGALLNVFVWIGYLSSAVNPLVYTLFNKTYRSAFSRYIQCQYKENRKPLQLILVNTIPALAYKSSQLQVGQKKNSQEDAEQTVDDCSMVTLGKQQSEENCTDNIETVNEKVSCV
Dopamine D2 receptor and Serotonin 2a receptor (D2 and 5HT2a) (Rattus norvegicus), sequence (P14842 whole entry, looked up): as the sequence (P14842 whole entry) above
Dopamine D2 receptor and Serotonin 2a receptor (D2 and 5HT2a) (Rattus norvegicus), sequence (P61169 whole entry, looked up): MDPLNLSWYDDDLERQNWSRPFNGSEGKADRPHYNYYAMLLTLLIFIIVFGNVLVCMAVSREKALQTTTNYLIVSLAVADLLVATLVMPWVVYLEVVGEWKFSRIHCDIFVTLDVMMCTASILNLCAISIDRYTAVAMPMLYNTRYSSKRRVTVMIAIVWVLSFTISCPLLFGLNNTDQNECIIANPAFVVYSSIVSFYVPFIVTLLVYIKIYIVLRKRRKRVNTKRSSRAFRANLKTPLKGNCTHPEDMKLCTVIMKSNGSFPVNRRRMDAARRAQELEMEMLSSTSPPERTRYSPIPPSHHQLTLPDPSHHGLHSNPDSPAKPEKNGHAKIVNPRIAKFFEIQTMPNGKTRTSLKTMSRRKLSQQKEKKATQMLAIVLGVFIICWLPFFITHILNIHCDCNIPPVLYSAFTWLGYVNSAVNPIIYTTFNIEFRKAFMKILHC
D(2) dopamine receptor, sequence (P61169 whole entry): as the sequence (P61169 whole entry, looked up) above

Row | Structure (SMILES) | pKi (D(2) dopamine receptor) | pKi [7] | pKi [8] | Ratio pKi [9] | deltaT [10] [°C] | deltaT [11] [°C] | deltaT [12] [°C] | deltaT [13] [°C] | deltaT [14] [°C] | deltaT [15] [°C] | deltaT [16] [°C] | deltaT [17] [°C] | deltaT (Mus musculus [18]) [°C] | deltaT (Mus musculus [19]) [°C] | deltaT (Mus musculus [20]) [°C] | deltaT (Mus musculus [21]) [°C] | deltaT (Mus musculus [22]) [°C] | deltaT (Mus musculus [23]) [°C] | deltaT (Mus musculus [24]) [°C] | deltaT (Mus musculus [25]) [°C] | also measured
1 | COc1ccccc1N1CCN(CCN(C(=O)C2CCCCC2)c2ccccn2)CC1 [WAY-100,635] | – | – | – | – | – | – | – | – | – | – | – | – | – | – | – | – | – | – | – | – | deltaT (Mus musculus [1]): -0.6 °C; deltaT (Mus musculus [2]): -0.8 °C; deltaT (Mus musculus [3]): -0.5 °C; deltaT (Mus musculus [4]): -0.2 °C; Activity [5]: 1.4; Activity [6]: 1.3
2 | COc1cccc(CN2C3CCC2CC(NC(=O)c2ccc4ccccc4c2)C3)c1 (stereo not drawn) | 7.59 | 6.67 | 6.18 | 0.81 | -0.03 | -0.1 | 0.03 | 0.57 | 0.17 | 0.81 | 0.7 | 1.26 | -1.52 | -1.25 | -1.32 | -1.65 | -0.87 | -1.33 | -0.6 | -0.97 | Activity [26]: 2.4; Activity [27]: 2.5; Activity (Mus musculus [28]): 16.63; Activity (Mus musculus [29]): 14.25; Activity (Mus musculus [30]): 9.88; half-life at 2.5 µM [31]: 42.9 min
3 | O=C(NC1CC2CCC(C1)N2Cc1ccccc1Cl)c1ccc2ccccc2c1 (stereo not drawn) | 7.46 | 6.80 | 6.40 | 0.86 | 0 | -0.36 | 0.96 | 0.44 | 0.84 | 0.44 | 1.34 | 1.39 | -0.97 | -2 | -1.17 | -2.12 | -0.62 | -2.18 | -0.12 | -1.53 | Activity [26]: 2.5; Activity [27]: 2; Activity (Mus musculus [28]): 20; Activity (Mus musculus [29]): 14.75; Activity (Mus musculus [30]): 10.75; half-life at 2.5 µM [31]: 33 min
